Assay outcomes as filed in PubChem.
Most compounds without a hit are left out; they make up all but 2.5% or so of the library.
PRMT1 inh: inhibitors of human PRMT1; Q99873; recombinant PRMT1, activity-based probe fluorescence polarization; inhibition, % at 2.79 µM; 370,000 compounds, 1.3% hits; AID 652257;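 active means inhibition above about 21% made by adding two undisclosed values, limit read from the data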
CTSL1 counter: counter-screen for PFM18AAP inhibitors: inhibitors of F. hepatica cathepsin L1; AID 1906; recombinant F. hepatica cathepsin L1, Z-Leu-Arg-MCA fluorescence; inhibition, % at 5.96 µM; 300,000 compounds, 0.49% hits;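 active means inhibition above the mean of all tested compounds plus 3 SD, set per screening campaign, cut at about 17% in these data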
PAD4 inh: inhibitors of human PAD4; 330,000 compounds, 0.41% hits; inhibition, % at 6.36 µM; recombinant PAD4, RCA probe fluorescence polarization;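 active means percent inhibition above a cutoff equal to the mean of all tested compounds plus 3 SD, cut at about 15% in these data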
GSTO1 counter: blocks human GSTO1 in RBBP9 counter-screen; P78417; recombinant GSTO1, activity-based probe fluorescence polarization; inhibition, % at 5.96 µM; 300,000 compounds, 1.1% hits;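 active means inhibition above the campaign mean inhibition plus 3 SD, cut at about 35% in these data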
TDP2 absorb: blocks human TDP2 phosphodiesterase activity; O95551; AID 720702; 370,000 compounds, 0.34% hits; recombinant TDP2, T5PNP hydrolysis, p-nitrophenol absorbance 415 nm; inhibition, % at 12.8 µM;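 active means inhibition above the mean of all tested compounds plus 3 SD, set per campaign, cut at about 25% in these data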
Target sequence (O95551 whole entry, looked up): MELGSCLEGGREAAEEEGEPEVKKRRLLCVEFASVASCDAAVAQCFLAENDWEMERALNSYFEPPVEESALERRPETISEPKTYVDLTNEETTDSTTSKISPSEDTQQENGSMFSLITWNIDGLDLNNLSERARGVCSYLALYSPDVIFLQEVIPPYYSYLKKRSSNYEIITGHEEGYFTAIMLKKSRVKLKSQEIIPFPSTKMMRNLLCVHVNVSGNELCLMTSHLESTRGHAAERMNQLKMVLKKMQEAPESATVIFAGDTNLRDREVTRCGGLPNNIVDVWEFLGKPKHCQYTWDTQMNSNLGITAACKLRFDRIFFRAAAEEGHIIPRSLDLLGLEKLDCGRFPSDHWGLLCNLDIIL
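System – recombinant human TDP2 · Quantity – TDP2 enzyme at 120 nM final · Doses – single concentration, 12.8 µM nominal, with 1% DMSO · Incubation – 2 h at 37 °C · Measured by – epi absorbance of p-nitrophenol freed from T5PNP by hydrolysis · Read-out – % inhibition relative to enzyme-containing and enzyme-free wells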
PRMT1 inh conf: confirmation of human PRMT1 inhibitors; shares compounds with PRMT1 inh; recombinant His-PRMT1, activity-based probe fluorescence polarization; inhibition, % at 2.79 µM; 3,300 compounds, 42% hits; AID 687036;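 active means mean inhibition across replicates above the hit cutoff derived for the earlier primary screen, cut at about 22% in these data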
Numbers stand for hits; i = inactive; nt = no result given.

SMILES | PRMT1 inh | CTSL1 counter | PAD4 inh | GSTO1 counter | TDP2 absorb | PRMT1 inh conf
O=C(CCc1ccccc1-c1ccccc1CCNC(=O)COCc1ccccc1)NCc1ccccc1 | i | nt | nt | nt | i | nt
CN1CCN(CCOc2ccc(Cc3ccccc3)cc2)CC1 | i | i | i | i | i | nt
CN1\C(=C/C=C/C=C/C=[N+](C)C)C(C)(C)c2ccccc21 | 33 | nt | nt | nt | i | 43
COc1cc2c(cc1NC(=O)CSc1nnc(-c3ccccc3F)n1-c1ccc(C)cc1)oc1ccccc12 | i | nt | nt | nt | i | nt
C[n+]1c2n(c3ccccc31)N=C(c1ccc(Br)cc1)CS2 | 57 | i | i | i | i | i
C[C@@H](CO)N(Cc1cn(Cc2ccccc2)nn1)S(=O)(=O)c1ccccc1Br | i | nt | nt | nt | i | nt
Nc1ccccc1SC(CC(=O)c1ccccc1)c1cccc([N+](=O)[O-])c1 (centres undefined) | 86 | nt | nt | nt | i | 57
N#CCc1c(C#N)c(N)nc(N2CCCC(O)C2)c1C#N (centres undefined) | 31 | i | i | i | i | i
CCN(C(=O)CN1CCCc2cc(C)ccc21)c1c(N)n(Cc2ccccc2)c(=O)[nH]c1=O | 30 | nt | nt | nt | i | i
Cc1ccc(-c2nc(C3CCCN(S(=O)(=O)c4ccccc4)C3)no2)cc1 (centres undefined) | i | nt | nt | nt | i | nt
CC(=O)NS(=O)(=O)c1ccc(NC(=O)/C=C/c2ccc(C)o2)cc1 | 27 | i | i | i | i | 77
CC(C)N1CCc2c(sc(NC(=O)C(F)F)c2-c2nc3ccccc3s2)C1 | 29 | nt | nt | nt | i | i
COc1ccc(-c2ccc3c(n2)CCCN3S(=O)(=O)c2ccc(OC)cc2)cc1 | i | nt | nt | nt | i | nt
O=C(NC1CCCCN(Cc2cccc(C(F)(F)F)c2)C1=O)c1ccc(F)cc1 (centres undefined) | i | nt | nt | nt | i | nt
O=C(CSc1ccc(-c2ccco2)nn1)NCc1ccccc1 | 41 | i | i | i | i | i
CN1C(=O)C[C@@](C#N)(C(=O)NCC(F)(F)F)[C@H]1c1ccccc1 | i | nt | nt | nt | i | nt
COC(=O)C/C=C/[C@@H](C)[C@H](NC(=O)OCC(Cl)(Cl)Cl)c1ccc(-c2ccccc2)cc1 | i | nt | nt | nt | i | nt
O=c1cc2c(=O)oc3cc(O)c(O)oc3c2c(O)c1O | 27 | nt | nt | nt | i | 31
CC(C)OC(=O)c1ccc(NCc2cc(O)ccc2O)cc1 | 36 | nt | nt | nt | i | 30
CCn1c(=S)sc2c(=O)n(-c3ccccc3)c(=S)[nH]c21 | i | i | i | i | i | nt
C=CCNC1=C(Cl)C(=O)N(Cc2ccccc2)C1=O | i | i | i | i | i | nt
S=c1[nH]nc(-c2cc(-c3ccccc3)n[nH]2)n1N=Cc1c[nH]c2ccccc12 | 32.1 | nt | nt | nt | i | 24.1
CC(=Nc1ccccc1)c1sc2ccccc2c1O | 32.9 | i | i | i | i | 32.5
Cc1nnc(N2C(=O)C(O)=C(C(=O)c3ccco3)C2c2ccc(C(C)C)cc2)s1 (centres undefined) | i | i | i | i | i | nt
CN(CCCN1CCOCC1)C(=O)c1cc(COc2ccc(F)cc2F)on1 | 29 | i | i | i | i | i
SMILES | PRMT1 inh | CTSL1 counter | PAD4 inh | GSTO1 counter | TDP2 absorb | PRMT1 inh conf
O=S(=O)(Nc1ccc(O)c(NS(=O)(=O)c2ccccc2)c1)c1ccccc1 | 31 | i | i | i | i | i
O=C(O)Cc1sc(N/N=C\c2ccncc2)nc1-c1ccccc1 | 41 | i | i | i | i | i
COc1ccc(N2CCN(CCCNC(=O)CCc3cccc(Cl)c3)CC2)cc1 | i | nt | nt | nt | i | nt
C=CCN1C(C(=O)OC)CN(Cc2cn(Cc3ccc(F)cc3)nn2)CCS1(=O)=O (centres undefined) | i | nt | nt | nt | i | nt
COCCN(C(=O)c1cc(-c2ccco2)nc2ccccc12)c1c(N)n(Cc2ccccc2)c(=O)[nH]c1=O | 83.0 | nt | i | nt | i | i
CNc1ccc(Br)cc(C(=O)/C=C/c2cccc(Cl)c2Cl)c1=O | 25 | nt | nt | nt | i | i
Fc1ccc(CSc2nnc3ccccn23)c(Cl)c1 | 46 | i | i | i | i | i
COc1ccc(-n2nnnc2SCC(=O)N(C)C2CCS(=O)(=O)C2)cc1 (centres undefined) | i | nt | i | nt | i | nt
CCCN(CCC)S(=O)(=O)c1ccc(N2CCCC2=O)c([N+](=O)[O-])c1 | i | i | i | i | i | nt
N#Cc1c(Cl)nsc1NN | 40 | i | i | i | i | i
CC(C)C(NC(=O)[C@H](Cc1ccc(O)cc1)NC(=O)OC(C)(C)C)P(=O)(O)OC(Cc1ccccc1)C(=O)O (some centres undefined) | i | nt | nt | nt | i | nt
CC(=O)Nc1ccc2c(c1)Cc1cc(N3C(=O)C=CC3=O)ccc1-2 | 91 | nt | nt | nt | i | 95
